Measured values from ChEMBL document CHEMBL1140191, “Lynamicins A-E, chlorinated bisindole pyrrole antibiotics from a novel marine actinomycete” (J Nat Prod, 2008).
Values after ≈ are worked out from the molar mass of the structure shown.

What was measured:
[1] = tested on: Herpesviridae sp.; test: Antiviral activity against HSV; assay type: functional, organism-based
[2] = tested on: Enterococcus faecalis; test: Antibacterial activity against vancomycin-sensitive Enterococcus faecalis ATCC 29212 after 14 to 16 hrs by serial microbroth dilution method; assay type: functional
Outline: (§1)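 NCCLS broth microdilution in cation-adjusted Mueller-Hinton broth, no CO2 incubation. Final inoculum about 5 × 10^5 cfu/mL. Plates held at 35 °C for 14-16 h. MIC read as the lowest concentration with no visible bacterial growth.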

[3] = tested on: Staphylococcus epidermidis; test: Antibacterial activity against multi drug-resistant Staphylococcus epidermidis ATCC 700578 after 14 to 16 hrs by serial microbroth dilution method; assay type: functional
Outline: (§2)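 Broth microdilution MIC per NCCLS standards in cation-adjusted Mueller-Hinton broth, without CO2. Final inoculum approximately 5 × 10^5 cfu/mL. Incubated 35 °C for 14-16 h. MIC taken as the lowest drug concentration preventing visible growth.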

[4] = tested on: Streptococcus pneumoniae; test: Antibacterial activity against penicillin-resistant Streptococcus pneumoniae ATCC 51915after 14 to 16 hrs; assay type: functional
Outline: (§3)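 Serial microbroth dilution MIC per NCCLS in cation-adjusted Mueller-Hinton broth II with lysed horse blood. Incubated in a CO2 incubator at 35 °C for 14-16 h. Final inoculum approximately 5 × 10^5 cfu/mL. MIC read as the lowest concentration with no visible growth.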

[5] = tested on: Enterococcus faecium; test: Antibacterial activity against vancomycin-resistant Enterococcus faecium ATCC 700221 after 14 to 16 hrs by serial microbroth dilution method; assay type: functional; outline: as §2
[6] = tested on: Haemophilus influenzae; test: Antibacterial activity against Haemophilus influenzae ATCC […] after 14 to 16 hrs; assay type: functional
Outline: (§4)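 Serial microbroth dilution (NCCLS) in Haemophilus Test Medium in a CO2 incubator. Final inoculum about 5 × 10^5 cfu/mL, 35 °C for 14-16 h. MIC is the lowest drug concentration preventing visible growth.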

[7] = tested on: Haemophilus influenzae; test: Antibacterial activity against Haemophilus influenzae ATCC 49766 after 14 to 16 hrs; assay type: functional; outline: as §4
[8] = tested on: Escherichia coli; test: Antibacterial activity against Escherichia coli imp permeable mutant after 14 to 16 hrs by serial microbroth dilution method; assay type: functional; outline: as §2
[9] = tested on: Streptococcus pneumoniae; test: Antibacterial activity against penicillin-sensitive Streptococcus pneumoniae ATCC 49619 after 14 to 16 hrs; assay type: functional; outline: as §3
[10] = tested on: Staphylococcus epidermidis; test: Antibacterial activity against multi drug-resistant Staphylococcus epidermidis ATCC 700582 after 14 to 16 hrs by serial microbroth dilution method; assay type: functional; outline: as §2
[11] = tested on: Staphylococcus aureus; test: Antibacterial activity against methicillin-resistant Staphylococcus aureus ATCC 43300 after 14 to 16 hrs by serial microbroth dilution method; assay type: functional; outline: as §2
[12] = tested on: Staphylococcus aureus; test: Antibacterial activity against methicillin-sensitive Staphylococcus aureus ATCC 29213 after 14 to 16 hrs by serial microbroth dilution method; assay type: functional; outline: as §1

| Structure (SMILES) | IC50 [1] [µg/mL] | MIC [2] [µM] | MIC [3] [µM] | MIC [4] [µM] | MIC [5] [µM] | MIC [6] [µM] | MIC [7] [µM] | MIC [8] [µM] | MIC [9] [µM] | MIC [10] [µM] | MIC [11] [µM] | MIC [12] [µM] |
| --- | --- | --- | --- | --- | --- | --- | --- | --- | --- | --- | --- | --- |
| O=C(O)c1[nH]c(C(=O)O)c(-c2c[nH]c3ccccc23)c1-c1c[nH]c2ccccc12 [LYCOGALIC ACID A] | 17.2 (≈ 44.6 µM) | – | – | – | – | – | – | – | – | – | – | – |
| COC(=O)c1[nH]c(C(=O)OC)c(-c2c[nH]c3ccccc23)c1-c1c[nH]c2ccccc12 [LYCOGARUBIN C] | 17.2 (≈ 41.6 µM) | – | – | – | – | – | – | – | – | – | – | – |
| COC(=O)c1[nH]cc(-c2c[nH]c3ccc(Cl)cc23)c1-c1c[nH]c2ccc(Cl)cc12 [LYNAMICIN A] | – | 19 (≈ 8.06 µg/mL) | 9.5 (≈ 4.03 µg/mL) | 57 (≈ 24.2 µg/mL) | 19 (≈ 8.06 µg/mL) | 38 (≈ 16.1 µg/mL) | 28 (≈ 11.9 µg/mL) | 16 (≈ 6.79 µg/mL) | 57 (≈ 24.2 µg/mL) | 9.5 (≈ 4.03 µg/mL) | 4.7 (≈ 1.99 µg/mL) | 4.3 (≈ 1.82 µg/mL) |
| COC(=O)c1[nH]cc(-c2c[nH]c3cc(Cl)c(Cl)cc23)c1-c1c[nH]c2ccc(Cl)cc12 [LYNAMICIN B] | – | 3.3 (≈ 1.51 µg/mL) | 2.2 (≈ 1.01 µg/mL) | 18 (≈ 8.26 µg/mL) | 4.4 (≈ 2.02 µg/mL) | 4.4 (≈ 2.02 µg/mL) | 13 (≈ 5.96 µg/mL) | 13 (≈ 5.96 µg/mL) | 18 (≈ 8.26 µg/mL) | 2.2 (≈ 1.01 µg/mL) | 2.2 (≈ 1.01 µg/mL) | 1.8 (≈ 0.826 µg/mL) |
| Clc1cc2[nH]cc(-c3c[nH]cc3-c3c[nH]c4cc(Cl)c(Cl)cc34)c2cc1Cl [LYNAMICIN C] | – | 5.8 (≈ 2.52 µg/mL) | 2.3 (≈ 1 µg/mL) | 46 (≈ 20 µg/mL) | 4.6 (≈ 2 µg/mL) | 9.2 (≈ 4 µg/mL) | 15 (≈ 6.53 µg/mL) | 15 (≈ 6.53 µg/mL) | 46 (≈ 20 µg/mL) | 2.3 (≈ 1 µg/mL) | 3.5 (≈ 1.52 µg/mL) | 2.5 (≈ 1.09 µg/mL) |
| COC(=O)c1[nH]c(C(=O)OC)c(-c2c[nH]c3ccc(Cl)cc23)c1-c1c[nH]c2ccc(Cl)cc12 [LYNAMICIN D] | – | 17 (≈ 8.2 µg/mL) | 8.3 (≈ 4 µg/mL) | 42 (≈ 20.3 µg/mL) | 17 (≈ 8.2 µg/mL) | 10 (≈ 4.82 µg/mL) | 17 (≈ 8.2 µg/mL) | > 67 | 50 (≈ 24.1 µg/mL) | 8.3 (≈ 4 µg/mL) | 6.2 (≈ 2.99 µg/mL) | 6.2 (≈ 2.99 µg/mL) |
| COC(=O)c1[nH]c(C(=O)OC)c(-c2c[nH]c3ccc(Cl)cc23)c1-c1c[nH]c2ccccc12 [LYNAMICIN E] | – | > 54 | 45 (≈ 20.2 µg/mL) | > 72 | > 54 | > 72 | > 72 | > 72 | > 72 | > 72 | 27 (≈ 12.1 µg/mL) | > 45 |
